# Screening data as filed in PubChem BioAssay.
# Rows were chosen to be rich in hits. Some 1.8% of all compounds tested hit in one or more screens of this group.
# Tb MetRS inh: T. brucei MetRS inhibitors, primary screen, biochemical, luminescence. methionyl-tRNA synthetase (Trypanosoma brucei brucei). hit rate 0.4% among 360,000. purified T. brucei MetRS, ATP depletion, Kinase-Glo luminescence. inhibition, % at 11.9 µM;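 active means inhibition above a per-plate cutoff of the control wells' mean inhibition plus 3 SD, cut at about 5.5% in these data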;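 further: 0% = DMSO wells median and 100% = median of wells with control inhibitor compound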
#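 technique = Kinase-Glo luminescence, ATP depletion format | system = purified MetRS (methionyl-tRNA synthetase) enzyme from Trypanosoma brucei | timing = 15 min preincubation, 2 h reaction, all 25 °C | evaluation = percent inhibition versus plate control medians | dosing = single dose, 11.9 µM final nominal, 0.9% final DMSO | also added = substrates ATP, L-methionine and bulk Escherichia coli tRNA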
# PHOSPHO1 block: PubChem AID 1565 | hit rate 1.1% among 290,000 | recombinant PHOSPHO1, absorbance phosphatase assay | inhibition, % at 13.3 µM | Phosphoethanolamine/phosphocholine phosphatase (Homo sapiens), Q8TCT1; in the data active means inhibition above about 60%
# pCIP destab: p/CIP-EGFP fusion destabilizers, primary screen, fluorescence, F442A cells; hit rate 0.01% among 290,000; AID 1984, 2009; 16 h; Q05BA5; decrease of EGFP signal, % at 10 µM;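 active means EGFP signal decrease of at least 30% at 10 µM or well 3 SD below plate mean, unless failing retest; inactive means the rest, including hits failing retest or dose response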
# Target sequence (Q05BA5 1-1403): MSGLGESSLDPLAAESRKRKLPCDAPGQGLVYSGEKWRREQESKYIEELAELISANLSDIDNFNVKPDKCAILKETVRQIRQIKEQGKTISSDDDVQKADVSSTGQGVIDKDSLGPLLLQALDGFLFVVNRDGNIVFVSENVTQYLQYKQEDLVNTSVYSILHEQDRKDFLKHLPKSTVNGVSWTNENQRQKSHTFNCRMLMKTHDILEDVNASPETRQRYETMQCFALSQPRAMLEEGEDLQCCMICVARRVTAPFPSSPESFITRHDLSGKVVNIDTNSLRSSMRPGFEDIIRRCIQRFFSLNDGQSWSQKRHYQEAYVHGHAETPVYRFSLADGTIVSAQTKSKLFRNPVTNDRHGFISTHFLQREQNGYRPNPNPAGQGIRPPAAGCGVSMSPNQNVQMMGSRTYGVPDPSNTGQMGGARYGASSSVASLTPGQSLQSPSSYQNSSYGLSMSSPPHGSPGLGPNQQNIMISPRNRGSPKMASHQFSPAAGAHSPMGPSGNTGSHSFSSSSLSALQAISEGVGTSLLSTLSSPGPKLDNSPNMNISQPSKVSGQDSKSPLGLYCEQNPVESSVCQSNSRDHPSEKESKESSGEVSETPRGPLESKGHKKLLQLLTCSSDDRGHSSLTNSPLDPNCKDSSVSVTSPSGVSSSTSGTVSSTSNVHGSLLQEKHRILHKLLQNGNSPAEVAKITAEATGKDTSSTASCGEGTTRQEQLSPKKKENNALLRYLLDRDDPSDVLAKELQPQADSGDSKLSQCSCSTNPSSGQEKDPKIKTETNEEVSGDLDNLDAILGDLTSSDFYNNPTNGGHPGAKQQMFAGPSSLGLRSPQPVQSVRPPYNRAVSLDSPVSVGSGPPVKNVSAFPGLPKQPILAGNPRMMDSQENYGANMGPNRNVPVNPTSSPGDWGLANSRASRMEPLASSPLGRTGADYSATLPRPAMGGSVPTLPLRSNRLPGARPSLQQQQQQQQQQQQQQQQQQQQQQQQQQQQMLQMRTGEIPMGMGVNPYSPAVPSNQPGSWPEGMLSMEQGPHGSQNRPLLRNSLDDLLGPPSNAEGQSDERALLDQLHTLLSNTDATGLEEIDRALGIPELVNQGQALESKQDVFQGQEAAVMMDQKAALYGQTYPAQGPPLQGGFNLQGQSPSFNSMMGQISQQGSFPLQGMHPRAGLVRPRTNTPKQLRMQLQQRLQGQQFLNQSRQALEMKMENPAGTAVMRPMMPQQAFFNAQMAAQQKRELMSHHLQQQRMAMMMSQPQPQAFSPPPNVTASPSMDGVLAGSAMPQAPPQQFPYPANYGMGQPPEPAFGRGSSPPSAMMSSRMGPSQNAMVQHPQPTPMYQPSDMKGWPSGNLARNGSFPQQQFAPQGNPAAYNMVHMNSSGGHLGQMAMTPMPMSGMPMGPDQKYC
# APOBEC3A inh: APOBEC3A ssDNA deaminase inhibitors, primary screen, selectivity assay for APOBEC3G inhibitor project, biochemical, FAM/TAMRA oligo cleavage fluorescence; AID 493011, 2011; inhibition, % at 20 µM; hit rate 0.41% among 330,000; recombinant A3A, FAM/TAMRA ssDNA deamination fluorescence; DNA dC->dU-editing enzyme APOBEC-3A (Homo sapiens), P31941;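 active means at least 40% inhibition at 20 µM here, with at most 30% in a related deaminase screen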;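 further: plate controls were A3A with DMSO for no effect and wells lacking A3A enzyme for full effect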
# APOBEC3G inh: APOBEC3G DNA deaminase inhibitors, primary screen, biochemical, fluorescence, single-stranded DNA substrate, uHTS; DNA dC->dU-editing enzyme APOBEC-3G (Homo sapiens), Q9HC16; hit rate 0.28% among 330,000; recombinant A3G, ssDNA deamination FAM/TAMRA fluorescence; AID 493012, 2011; inhibition, % at 20 µM;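 active means inhibition of at least 40% at 20 µM, with no more than 30% in the related APOBEC3A deaminase screen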;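 further: plate controls were DMSO wells with A3G for no effect and wells lacking A3G enzyme for full effect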
# An asterisk follows results filed as active; . = no result given.
SMILES,Tb MetRS inh,PHOSPHO1 block,pCIP destab,APOBEC3A inh,APOBEC3G inh
Cn1c(-c2ccco2)n[nH]c1=S,-1.1,-89.8,4.3,1.6,17.8
C/C(N)=C(/C#N)C(=O)CSc1nc2ccc(C)cc2[nH]1,-0.5,71.5*,-8.9,-3.4,-2.0
C/C(CC(=O)Nc1ccc(Cl)c(C(F)(F)F)c1)=N\NC(=O)c1cccc(O)c1,-0.1,13.2,2.6,-2.4,-8.6
O=C(Nc1cc(Cl)ccc1F)C1=COCCO1,0.5,.,.,-0.3,7.6
O=C(NNC(=S)NC(=O)c1cccnc1)c1ccc(F)cc1,-0.3,85.0*,6.6,3.9,24.5
Nc1cc(=O)[nH]c(SCC(=O)Nc2ccc(Cl)c(Cl)c2)n1,1.7,7.8,1.1,-1.9,-5.0
CCN(CC)C(=O)c1[nH]cnc1C(=O)Nc1ccc(C)cc1,-0.1,.,.,-5.1,-7.2
Cn1cc(SCC(=O)Nc2ccc3c(c2)OCO3)c2ccccc21,-0.4,72.3*,13.6,-6.6,-12.1
CCOc1cccc(CN2CCN(CCCc3ccccc3)C(CCO)C2)c1O (stereo not given),-0.6,19.0,-0.5,-2.2,-4.7
O=C(NCc1ccccc1)C(c1ccncc1)N(C(=O)c1csnn1)C1CC1 (stereo not given),-0.1,62.3*,-6.4,-2.3,-7.0
COc1cccc(/C=C/C(=O)Nc2cccc(C(C)=O)c2)c1OC,-0.3,15.5,-7.2,4.9,-9.1
Cc1ccc(-n2c(N)c(C(=O)NCc3ccco3)sc2=S)cc1,-0.7,22.9,-13.0,-1.2,-4.3
Cc1ccnc2c(N3C(=O)C4C5c6ccccc6C(c6ccccc65)C4C3=O)cccc12 (stereo not given),-1.0,-5.2,-9.5,2.9,-1.8
CCCCCC#CCC#CCC#CCC#CCCCC(=O)O,.,79.4*,0.1,98.0,90.4
CN(Cc1ccco1)C(=O)Cn1ncc2c([nH]c3ccccc32)c1=O,-0.6,23.9,4.5,-3.6,-5.4
COc1ccc(C(C)=NNS(=O)(=O)c2ccc(C)cc2)cc1OC,0.3,.,.,.,.
Cc1cc(OCc2cc(C(=O)NCc3csc(C(C)C)n3)no2)cc(C)c1Cl,-0.4,67.8*,-9.2,1.4,1.2
CCCCNC(=O)c1ccc(NC(=O)CC2SC(N3CCCC3)=NC2=O)cc1 (stereo not given),0.5,.,.,-1.8,-7.3
C=CCn1c(SCC(=O)Nc2ccc(F)cc2F)nnc1-c1cnccn1,-0.3,15.4,3.8,-4.5,-4.9
O=C(Cn1cnc2sc3c(c2c1=O)CCCC3)NCC(=O)Nc1ccc(F)cc1F,0.1,64.9*,-23.2,2.8,2.9
O=C(Cc1ccc(F)cc1)Oc1ccc(C(=S)N2CCCC2)cc1,-1.4,-0.5,-12.2,-6.0,-8.0
Cc1cc(S(=O)(=O)N2CCCOC2CNC(=O)C(=O)NCCCN2CCOCC2)ccc1F (stereo not given),-0.1,41.4,9.4,-0.1,-12.5
Cc1cc(C)nc(Sc2nc(Cl)nc(N(c3ccccc3)c3ccccc3)n2)n1,-0.2,82.6*,0.9,-4.6,3.5
CCc1nnc(NC(=O)CSc2nnc(COc3ccccc3)n2Cc2ccccc2)s1,0.3,60.5*,-8.3,-0.9,-7.9
S=c1[nH]ncc2ccccc12,-0.4,66.6*,9.8,-1.8,-1.0
SMILES,Tb MetRS inh,PHOSPHO1 block,pCIP destab,APOBEC3A inh,APOBEC3G inh
COc1cccc(-c2nnc(SCC(=O)OC(C)C)n2Cc2ccco2)c1,-1.3,72.5*,-13.5,-1.5,10.2
COc1ccc(C2SCCN2C(=S)Nc2cccc(Cl)c2)cc1 (stereo not given),1.3,-2.4,3.2,-0.7,-8.8
O=C(O)C1Nc2c(C(=O)N3CCOCC3)cccc2C2C=CCC12 (stereo not given),-0.3,62.7*,-0.5,95.2,76.9
Cc1[nH]c2ccccc2c1/C=N/Nc1cccc(C(=O)O)c1,0.6,60.8*,-1.8,10.0,1.6
CC1CC(C)CN(c2ccc(-n3cnnn3)cc2[N+](=O)[O-])C1 (stereo not given),0.2,60.1*,-9.4,3.1,3.8
COc1cccc(NC(=O)CSc2nnc(-c3cccc(OC(C)C)c3)n2N)c1,-0.3,88.2*,-1.4,-0.1,-0.1
Cc1cccc(C(=O)NCCN2CCOCC2)c1[N+](=O)[O-],0.6,-1.1,-15.9,0.7,-2.0
Nc1c(C(=O)NCc2cccnc2)sc(=S)n1-c1ccccc1,-1.2,95.5*,6.0,0.6,38.0
COc1ccc2c3c(cccc13)C(=O)N(O)C2=O,-0.4,5.6,5.8,.,.
CCOc1ccccc1NC(=O)c1cccc(NC(=O)C(C)C)c1,-0.9,61.0*,3.0,0.1,-3.8
Cc1ccc(-c2nc3s/c(=C\c4ccco4)c(=O)n3n2)cc1,0.1,94.9*,4.5,39.9,14.8
O=C(NCCc1ccccc1)C1CC(=O)N(c2ccc3c(c2)OCCO3)C1 (stereo not given),-0.3,.,.,-3.4,-12.7
Cc1ccccc1NC(=O)COC(=O)c1ccc(S(C)(=O)=O)c([N+](=O)[O-])c1,-1.0,60.0*,-14.0,-1.0,-5.2
O=C1CC(c2ccco2)Sc2nc3ccccc3n21 (stereo not given),-1.0,105.5*,4.8,0.6,-5.4
COc1ccccc1NC(=O)COc1ccc(Br)cc1CNCCCN1CCOCC1,0.1,70.5*,-1.3,0.5,-3.9
Cc1ccc(C(=O)CSc2ccccn2)cc1,-0.3,82.7*,-4.8,-2.4,-5.8
CCN(Cc1cnn(C)c1)C(=O)CC1C(=O)NCCN1Cc1cccc(OC)c1OC (stereo not given),-0.9,26.9,10.3,-3.3,-5.7
NC(=O)C1CCCN(C(=S)Nc2cccc3ccccc23)C1 (stereo not given),1.1,8.4,0.2,3.0,0.1
CCCCn1c(SCC(=O)N2CCCC2)nnc1-c1ccccc1,-0.3,13.3,-3.8,3.2,-2.1
O=C(O)COc1ccccc1/C=N/NC(=O)Cc1ccccc1,0.2,24.7,4.3,-10.5,-7.7
COc1ccc(-n2cc(CNCC3CCOCC3)c(-c3cccc(F)c3)n2)cc1,0.9,34.5,-7.1,0.4,-3.0
CCCCCC(=O)Nc1cccc(C2=NOC3(C2)C[C@H](C(N)=O)N(C(=O)CC#N)C3)c1 (stereo not given in full),.,17.7,-5.3,.,.
O=C(O)c1ccccc1C(=O)NC1Cc2ccccc2C1,-0.1,38.6,-7.2,-1.5,-5.9
Cc1ccc(C(=O)CSc2n[nH]c(-c3ccco3)n2)cc1C,-0.5,-31.3,-5.4,-1.0,3.1
CCc1nnc(NC(=O)CN2CCN(Cc3cccc(OC)c3)CC2)s1,-0.9,-1.3,3.2,-0.2,-8.0
Cc1cc(C)c(NC(=O)CN2CCN(c3ccccn3)CC2)c(C)c1,-0.4,-10.7,-10.3,-4.4,-1.1
